From PubChem
ROMK mod – modulates human ROMK potassium channel activity. P48048. Tet-inducible ROMK, thallium flux fluorescence; actives lie on both sides. B-score at 10 µM. 130,000 tested, 2% active. AID 1918;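 active means signal ratio slope over the read window, or its plate-corrected B-score, at least 3 SD from the plate mean, either direction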;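 further: B-score of the F/F0 ratio slope over 7 to 12 s after thallium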
WT yeast gro inh – growth inhibition of WT yeast, mitochondrial fusion screen. inhibition, % at 10 µM. mitochondrial fusion phenotypic screen, WT strain. 190,000 tested, 2.1% active; in the data active means inhibition above about 58%; tested in S. cerevisiae
RBBP9 inh – human RBBP9 hydrolase inhibition; inhibition, % at 7.94 µM; AID 1515; 220,000 tested, 0.2% active; recombinant RBBP9, FP-Rh probe fluorescence polarization; O75884;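 active means inhibition above the campaign mean of all tested compounds plus 3 SD, cut at about 14% in these data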
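Test system – recombinant human RBBP9 · Input – RBBP9 2.5 µM in dispensing solution, pre-mixing · Medium – Tris buffer pH 8.0, NaCl, Pluronic · Schedule – preincubation 30 min plus labeling 45 min at 25 °C · Measured by – fluorescence polarization · Measure – % inhibition · Controls – DMSO and no-protein wells · Replicates – one well per compound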
Cl transport mod – KCC2 (human) Cl- transport modulation | Q9H2X9 | 190,000 tested, 2.2% active | KCC2 cells, thallium flux FluoZin-2 fluorescence | B-score of Tl+ flux slope (higher = more flux/activation; lower = inhibition) at 10 µM;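 active means thallium flux slope and its plate-corrected score both differing from the plate sample mean at a set confidence after two filtering rounds, in either direction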;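 further: slope of fluorescence scaled to starting intensity during 10 to 20 s after thallium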
p47phox inh – blocks human p47phox regulatory protein of NADPH oxidases | p47phox/p22phox peptide binding, fluorescence polarization, 2 h | inhibition, % at 24.7 µM | 220,000 tested, 0.53% active | AID 1274;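 active means inhibition above about 30%, limit read from the data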
Target sequence (P14598 whole entry, looked up): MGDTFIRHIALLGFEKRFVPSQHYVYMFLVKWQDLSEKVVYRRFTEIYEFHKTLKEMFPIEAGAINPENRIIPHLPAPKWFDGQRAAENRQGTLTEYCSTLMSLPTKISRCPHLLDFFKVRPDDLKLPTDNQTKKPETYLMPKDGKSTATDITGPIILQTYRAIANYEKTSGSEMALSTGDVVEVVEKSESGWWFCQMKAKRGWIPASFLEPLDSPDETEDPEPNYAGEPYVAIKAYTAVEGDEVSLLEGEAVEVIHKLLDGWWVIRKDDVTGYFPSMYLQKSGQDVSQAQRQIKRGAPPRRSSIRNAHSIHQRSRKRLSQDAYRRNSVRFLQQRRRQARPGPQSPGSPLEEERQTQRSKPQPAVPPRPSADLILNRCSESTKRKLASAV
14-3-3 Bad inh – disrupts binding of bovine 14-3-3 zeta to phospho-Bad peptide; TR-FRET 14-3-3zeta/Dy647-pBad peptide displacement, 1 h; inhibition, % at 21.7 µM; 220,000 tested, 0.71% active;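 active means inhibition above about 70%, limit read from the data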
Numbers stand for hits; [ ] = another dose, or the depositor's remark. An excerpt weighted towards active compounds, which were near 5.8% of everything screened.

How did C=CCN1C(=O)N/C(=C/c2ccc(N3CCOCC3)o2)C1=O do in these assays?
ROMK mod: -3.8; WT yeast gro inh: inactive; RBBP9 inh: inactive; Cl transport mod: inactive; p47phox inh: inactive; 14-3-3 Bad inh: inactive

What do the screens show for `O=C(CSc1ncccn1)N1CCC(Cc2ccccc2)CC1`?
WT yeast gro inh: inactive; RBBP9 inh: inactive; Cl transport mod: inactive; p47phox inh: inactive; 14-3-3 Bad inh: inactive

What do the screens show for `Cc1cc(O)c(C=O)c2c1C(=O)Oc1c(CO)c(O)c3c(c1O2)C(O)OC3=O` (centres undefined)?
WT yeast gro inh: inactive; RBBP9 inh: 32; Cl transport mod: inactive; p47phox inh: inactive; 14-3-3 Bad inh: inactive

How did O=C(N/N=C/c1ccc[nH]1)c1cc(-c2ccc(Cl)cc2)nc2ccccc12 do in these assays?
ROMK mod: inactive; WT yeast gro inh: 69; RBBP9 inh: inactive; Cl transport mod: inactive; p47phox inh: inactive; 14-3-3 Bad inh: inactive

What do the screens show for `CCCCNCC#CCOc1cc(C)ccc1C(C)C`?
ROMK mod: inactive; WT yeast gro inh: 74; RBBP9 inh: inactive; Cl transport mod: inactive; p47phox inh: inactive; 14-3-3 Bad inh: inactive

What do the screens show for `COc1ccc(OC)c(/C=C2\SC(=S)N(N3CCOCC3)C2=O)c1`?
RBBP9 inh: inactive; Cl transport mod: inactive; p47phox inh: inactive; 14-3-3 Bad inh: inactive

How did O=C(CN1CCN(Cc2ccccc2Cl)CC1)N/N=C/c1ccco1 do in these assays?
RBBP9 inh: inactive; Cl transport mod: inactive; p47phox inh: inactive; 14-3-3 Bad inh: inactive

What do the screens show for `Cc1nc2ccccc2c(=O)n1NC(=O)c1cccc([N+](=O)[O-])c1`?
ROMK mod: inactive; WT yeast gro inh: inactive; RBBP9 inh: inactive; Cl transport mod: inactive; p47phox inh: inactive; 14-3-3 Bad inh: inactive

What do the screens show for `CCc1ccc(C2=NN(c3ccc(S(N)(=O)=O)cc3)C(c3ccc(F)cc3)C2)cc1` (centres undefined)?
WT yeast gro inh: 94; RBBP9 inh: inactive; Cl transport mod: inactive; p47phox inh: inactive; 14-3-3 Bad inh: inactive

What do the screens show for `CN(C)C=NC(=O)c1cn(-c2ccc(F)cc2)c(=O)c2ccccc12`?
ROMK mod: inactive; WT yeast gro inh: inactive; RBBP9 inh: inactive; p47phox inh: inactive; 14-3-3 Bad inh: inactive

What do the screens show for `CN(C)S(=O)(=O)c1cccc(NC(=O)COC(=O)CNC(=O)c2ccccc2F)c1`?
RBBP9 inh: inactive; Cl transport mod: inactive; p47phox inh: inactive; 14-3-3 Bad inh: inactive

Results for Cc1ccc(N2CC(C(=O)Nc3ccc(C)c(S(=O)(=O)N(C)C)c3)CC2=O)cc1 (centres undefined) ?
ROMK mod: inactive; WT yeast gro inh: inactive; RBBP9 inh: inactive; Cl transport mod: inactive; p47phox inh: inactive; 14-3-3 Bad inh: inactive

What do the screens show for `COC1(C)CC2C(CC1OC(=O)c1cc([N+](=O)[O-])cc([N+](=O)[O-])c1)C2(C)C` (centres undefined)?
ROMK mod: inactive; WT yeast gro inh: 76; RBBP9 inh: inactive; Cl transport mod: inactive; p47phox inh: inactive; 14-3-3 Bad inh: inactive

How did CCc1nc(N2CCN(C(C)=O)CC2)c(C#N)c2c1COC(C)(C)C2 do in these assays?
RBBP9 inh: inactive; Cl transport mod: inactive; p47phox inh: inactive; 14-3-3 Bad inh: inactive

How did O=C(CNC(=S)NC(=O)c1cccs1)c1ccccc1 do in these assays?
ROMK mod: inactive; WT yeast gro inh: inactive; RBBP9 inh: inactive; Cl transport mod: 11; p47phox inh: inactive; 14-3-3 Bad inh: inactive

What do the screens show for `COc1cccc(C(c2nnnn2Cc2ccc(F)cc2)N2CCC(C(N)=O)CC2)c1OC` (centres undefined)?
ROMK mod: inactive; WT yeast gro inh: inactive; RBBP9 inh: inactive; Cl transport mod: inactive; p47phox inh: inactive; 14-3-3 Bad inh: 77

What do the screens show for `CCCCCCN(C(=O)CCCCCN1C(=O)NC(c2ccc(-c3ccccc3)cc2)C(C(=O)OCc2ccccc2)=C1C)C(C(=O)NCCCC)c1ccc(O)c(C(=O)OC)c1` (centres undefined)?
Cl transport mod: inactive; p47phox inh: inactive; 14-3-3 Bad inh: inactive

How did COc1cc(OC)c(/C=N/NC(=O)Cn2nc([N+](=O)[O-])cc2C)c(OC)c1 do in these assays?
RBBP9 inh: inactive; Cl transport mod: inactive; p47phox inh: inactive; 14-3-3 Bad inh: inactive

What do the screens show for `CCc1ccc2c(c1)C(c1ccc(N3CCOCC3)cc1)=NNC(c1ccncc1)=N2`?
ROMK mod: inactive; WT yeast gro inh: 68; RBBP9 inh: inactive; Cl transport mod: inactive; p47phox inh: inactive; 14-3-3 Bad inh: inactive

What do the screens show for `COc1ccc(NC(=O)c2cc(-c3ccccc3Cl)no2)cc1`?
WT yeast gro inh: 85; RBBP9 inh: inactive; Cl transport mod: inactive; p47phox inh: inactive; 14-3-3 Bad inh: inactive

What do the screens show for `O=c1cc(N2CCCCC2)c(-c2ccccc2)nn1Cc1ccc(F)cc1`?
ROMK mod: inactive; WT yeast gro inh: 83; RBBP9 inh: inactive; p47phox inh: inactive; 14-3-3 Bad inh: inactive

How did Cc1cccc(NC(=S)NC23CN4CN(CN(C4)C2)C3)c1C do in these assays?
WT yeast gro inh: inactive; RBBP9 inh: inactive; Cl transport mod: inactive; p47phox inh: inactive; 14-3-3 Bad inh: inactive

How did COc1cc(OC)c(C2CC(=O)N3CN(c4ccccc4C)CSC3=C2C#N)cc1OC (centres undefined) do in these assays?
ROMK mod: inactive; WT yeast gro inh: inactive; RBBP9 inh: inactive; Cl transport mod: inactive; p47phox inh: 47; 14-3-3 Bad inh: inactive

How did CCOc1ccc(NC(=O)CSc2nnc(-c3ccco3)n2C)cc1 do in these assays?
WT yeast gro inh: 95; RBBP9 inh: inactive; Cl transport mod: inactive; p47phox inh: inactive; 14-3-3 Bad inh: inactive
